A selection: hits, their analogues and other compounds. The true share with any hit is near 3.5%.
RGS4 inh: human RGS4 inhibition. P49798. HEK293 M3R/RGS4 inducible, Fluo-4 calcium flux; stronger effect = higher value; triggered by carbachol at its EC20. B-score at 10 µM. 310,000 compounds, 0.45% hits;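 active = B-score, a plate-corrected calcium signal, over three deviations above library mean, with baseline fluorescence within five deviations of library mean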;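 note: RGS4 expression induced by doxycycline in cells with stable M3 receptor; B-score is computed from the integrated fluorescence ratio over baseline after carbachol; higher B-score means a larger calcium signal and so more RGS4 inhibition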
Target sequence (P49798 whole entry, looked up): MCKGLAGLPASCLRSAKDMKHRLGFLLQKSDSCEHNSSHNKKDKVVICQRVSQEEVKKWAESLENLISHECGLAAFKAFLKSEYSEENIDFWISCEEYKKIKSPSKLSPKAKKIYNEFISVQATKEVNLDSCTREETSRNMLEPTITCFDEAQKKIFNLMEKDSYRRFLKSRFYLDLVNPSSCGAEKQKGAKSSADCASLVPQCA
RGS4 act: potentiators or activators of RGS4 | HEK293 M3R/inducible RGS4, carbachol calcium flux Fluo4; stronger effect = lower value | B-score at 10 µM | 310,000 compounds, 0.92% hits;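 active = B-score of the integrated calcium signal more than 4 SD below the library mean, with starting fluorescence not abnormally high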;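 note: negative B-score means reduced calcium response which marks RGS4 activation or potentiation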
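Also added: carbachol at ECmax as muscarinic agonist stimulus; Assay system: HEK293 cells with stable M3R and inducible RGS4; Timing: overnight RGS4 induction, 30 min dye load 37 °C, 20 min compound RT; Measured by: Fluo4-AM (2 µM) calcium-flux fluorescence, kinetic read.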
MrgX1 agonist: human MrgX1 receptor agonism, primary screen; Q96LB2; MrgX1-HEK293 cells, Fluo-4 calcium fluorescence, agonist mode; stronger effect = higher value; B-score at 10 µM; 310,000 compounds, 0.44% hits;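 active = calcium response B-score plate-corrected fluorescence ratio at least 3 library SD, with starting fluorescence B-score inside 5 SD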
Target sequence (Q96LB2 whole entry, looked up): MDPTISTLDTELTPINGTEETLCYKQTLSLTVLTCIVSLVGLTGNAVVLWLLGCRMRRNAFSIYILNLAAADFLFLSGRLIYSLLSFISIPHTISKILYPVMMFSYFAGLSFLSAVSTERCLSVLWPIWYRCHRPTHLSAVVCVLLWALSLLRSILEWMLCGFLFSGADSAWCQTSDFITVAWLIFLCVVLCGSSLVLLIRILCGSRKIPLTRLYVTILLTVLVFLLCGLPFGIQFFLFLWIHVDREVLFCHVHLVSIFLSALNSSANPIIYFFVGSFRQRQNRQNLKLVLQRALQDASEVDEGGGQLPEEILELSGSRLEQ
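Material: HEK293 cells stably expressing human MrgX1 receptor | Quantity: 15,000 cells per well | Times: Cells plated overnight, dye loaded 0.5 h 37 °C, 0.5 h room temperature | Measured by: Kinetic Fluo-4 NW fluorescence of intracellular calcium | Control set: Positive and negative controls per plate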
MrgX1 antagonist: blocks BAM8-22 activation of human MrgX1 receptor | B-score at 10 µM | 310,000 compounds, 1.3% hits | AID 588676 | Q96LB2 | MRGX1-HEK293 calcium flux, Fluo-4, BAM8-22 antagonism; stronger effect = lower value;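 active = calcium-response B-score plate-corrected more than 3 library SD below zero, starting fluorescence within 5 deviations, no agonist response on first addition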;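 note: peak minus trough fluorescence over baseline after final BAM8-22 challenge near maximal dose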
MrgX1 allo act: allosterically activates human MrgX1 receptor signaling; MrgX1-HEK293, Fluo-4 calcium flux, FDSS; stronger effect = higher value; AID 588675; B-score at 10 µM; Q96LB2; 310,000 compounds, 0.63% hits;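 active = plate-corrected calcium response at least 3 library SD above typical, normal starting fluorescence, not activating the receptor alone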;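 note: compound read alongside a low EC10 to EC30 dose of BAM8-22 agonist; peak minus trough fluorescence over baseline measured at the second addition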
* marks the source's active call; other numbers are inactive results.

CCCS(=O)(=O)c1c(S(=O)(=O)CCC)c2cnccn2c1C(=O)c1ccc(CC)cc1 was read as RGS4 inh inactive, RGS4 act inactive, MrgX1 agonist inactive, MrgX1 antagonist inactive and MrgX1 allo act inactive.
Cc1cc(C(F)(F)F)c(C#N)c(Sc2ccccc2)n1 was read as RGS4 inh inactive, RGS4 act inactive, MrgX1 agonist inactive, MrgX1 antagonist inactive and MrgX1 allo act 9.59*.
Screening Cc1cc(=O)[nH]c(N/N=C/c2ccco2)n1 returned RGS4 inh inactive, RGS4 act inactive, MrgX1 agonist inactive, MrgX1 antagonist inactive and MrgX1 allo act inactive.
For COc1ccc(NC(=O)c2cc3ccc4c5ccccc5[nH]c4c3cc2O)cc1 the results were RGS4 inh inactive, RGS4 act inactive, MrgX1 agonist inactive, MrgX1 antagonist inactive and MrgX1 allo act inactive.
O=C(Nc1ccccc1C(=O)O)c1cccc(NC(=O)c2ccccc2Cl)c1 was read as RGS4 inh inactive, RGS4 act -7.01*, MrgX1 agonist inactive, MrgX1 antagonist inactive and MrgX1 allo act inactive.
For CCNC(=S)N/N=C(\C)c1ccc(Cl)s1 the results were RGS4 inh inactive, RGS4 act -7.13*, MrgX1 agonist inactive, MrgX1 antagonist inactive and MrgX1 allo act inactive.
`COc1ccc(NC(=O)CO/N=C2\CCCc3nonc32)cc1` gave RGS4 inh inactive, RGS4 act inactive, MrgX1 agonist inactive, MrgX1 antagonist inactive and MrgX1 allo act inactive.
CCc1ccc(N2CC(C(=O)Nc3nc4ccc(S(C)(=O)=O)cc4s3)CC2=O)cc1 (stereo unspecified) was read as RGS4 inh inactive, RGS4 act inactive, MrgX1 agonist inactive, MrgX1 antagonist inactive and MrgX1 allo act inactive.
`C=CS(=O)(=O)c1ccc(Oc2ccc(S(=O)(=O)C=C)cc2)cc1` gave RGS4 inh 21.2*, RGS4 act inactive, MrgX1 agonist 31.4*, MrgX1 antagonist inactive and MrgX1 allo act inactive.
NC(=S)N/N=C/c1c[nH]c2ccc(OCc3ccccc3)cc12 was read as RGS4 inh inactive, RGS4 act -7.12*, MrgX1 agonist inactive, MrgX1 antagonist inactive and MrgX1 allo act inactive.
For CNC(=O)COC(=O)/C=C/c1cccs1 the results were RGS4 inh inactive, RGS4 act inactive, MrgX1 agonist inactive, MrgX1 antagonist inactive and MrgX1 allo act 6.5*.
`O=C(NC1CCCCC1)c1sc(=S)n2c1[nH]c(=O)c1ccccc12` gave RGS4 inh inactive, RGS4 act inactive, MrgX1 agonist 47.3*, MrgX1 antagonist inactive and MrgX1 allo act inactive.
`CC(C)(C)c1cc(CCC(=O)NNC(=S)NC(=O)c2ccccc2)cc(C(C)(C)C)c1O` gave RGS4 inh inactive, RGS4 act inactive, MrgX1 agonist 49.7*, MrgX1 antagonist inactive and MrgX1 allo act inactive.
For COc1ccc2c(c1)c(=O)c(C(=O)O)c(-c1ccc3c(c1)OCO3)n2C the results were RGS4 inh inactive, RGS4 act inactive, MrgX1 agonist inactive, MrgX1 antagonist inactive and MrgX1 allo act inactive.
For CCN(CC)S(=O)(=O)c1ccc(OC)c(NC(=S)Nc2cccc(C)c2C)c1 the results were RGS4 inh inactive, RGS4 act inactive, MrgX1 agonist inactive, MrgX1 antagonist inactive and MrgX1 allo act inactive.
`CCN(Cc1ccccc1)S(=O)(=O)c1ccc(C(=O)N(CCCN(C)C)c2nc3cc(C)cc(C)c3s2)cc1` gave RGS4 inh inactive, RGS4 act inactive, MrgX1 agonist inactive, MrgX1 antagonist inactive and MrgX1 allo act inactive.
CCC(=O)N1CCc2cc(S(=O)(=O)NC(Cc3ccccc3)C(=O)O)ccc21 (stereo unspecified) was read as RGS4 inh inactive, RGS4 act inactive, MrgX1 agonist inactive, MrgX1 antagonist inactive and MrgX1 allo act inactive.
Screening Cc1cc(N/N=C/c2ccc3c(c2)OCO3)nc2ccccc12 returned RGS4 inh inactive, RGS4 act inactive, MrgX1 agonist inactive, MrgX1 antagonist inactive and MrgX1 allo act inactive.
`Cc1ccc(C2C(C(=O)c3cccs3)=C(O)C(=O)N2c2nnc(C)s2)cc1` (stereo unspecified) gave RGS4 inh inactive, RGS4 act inactive, MrgX1 agonist inactive, MrgX1 antagonist inactive and MrgX1 allo act inactive.
N#CC1=C(N)SC(N)=C(C#N)C1c1cccc(O)c1 was read as RGS4 inh inactive, RGS4 act inactive, MrgX1 agonist 39.1*, MrgX1 antagonist inactive and MrgX1 allo act inactive.
Screening C=CCOc1ccc(/C=C/C(=O)OCC(=O)NCC(=O)Nc2c(C)cc(C)cc2C)cc1 returned RGS4 inh inactive, RGS4 act inactive, MrgX1 agonist inactive, MrgX1 antagonist inactive and MrgX1 allo act inactive.
`O=[N+]([O-])c1cccc(S(=O)(=O)Nc2ccc(-c3ccc(N4CCCC4)nn3)cc2)c1` gave RGS4 inh inactive, RGS4 act inactive, MrgX1 agonist inactive, MrgX1 antagonist inactive and MrgX1 allo act inactive.
CCC(C)Nc1nc(N)c([N+](=O)[O-])c(NCCO)n1 (stereo unspecified) was read as RGS4 inh inactive, RGS4 act inactive, MrgX1 agonist inactive, MrgX1 antagonist inactive and MrgX1 allo act 16.7*.
`O=[N+]([O-])c1ccc(Oc2cccc(Br)c2)c2ccncc12` gave RGS4 inh inactive, RGS4 act inactive, MrgX1 agonist inactive, MrgX1 antagonist inactive and MrgX1 allo act 7.87*.
Screening COc1ccc(-c2nc(CSCC(=O)NCc3ccco3)c(C)o2)cc1 returned RGS4 inh inactive, RGS4 act inactive, MrgX1 agonist inactive, MrgX1 antagonist -5.41* and MrgX1 allo act inactive.
CC(=O)c1cccc(OCc2cc(C(=O)NCc3nc(C)c(C)s3)no2)c1 was read as RGS4 inh inactive, RGS4 act inactive, MrgX1 agonist inactive, MrgX1 antagonist inactive and MrgX1 allo act inactive.
Screening COC(=O)CSc1nc(C)cc(C(F)(F)F)c1C#N returned RGS4 inh inactive, RGS4 act inactive, MrgX1 agonist inactive, MrgX1 antagonist inactive and MrgX1 allo act inactive.
C#CCOCCOCCOCCNc1nc(N2CCN(C(=O)CCCCCCCCCCNC(=O)[C@H]([C@@H](C)CC)n3cc(CCCCCN)nn3)CC2)nc(N2CCN(C(=O)CCCCCCCCCCNC(=O)[C@H](CO)n3cc(CCCCCN)nn3)CC2)n1 was read as MrgX1 agonist 108*, MrgX1 antagonist inactive and MrgX1 allo act inactive.
CCn1nc(C)c(NC(=O)Nc2cccc(Cl)c2Cl)c1C was read as RGS4 inh inactive, RGS4 act inactive, MrgX1 agonist inactive, MrgX1 antagonist inactive and MrgX1 allo act inactive.
Screening O=C(Cc1cccs1)Nc1nnc(SCC(=O)N2CCCCC2)s1 returned RGS4 inh inactive, RGS4 act inactive, MrgX1 agonist inactive, MrgX1 antagonist inactive and MrgX1 allo act inactive.

Screening data deposited in PubChem BioAssay by Johns Hopkins Ion Channel Center.
